Experimental findings from ChEMBL document CHEMBL4130495, “Design, synthesis and biological evaluations of N-Hydroxy thienopyrimidine-2,4-diones as inhibitors of HIV reverse transcriptase-associated RNase H” (Eur J Med Chem, 2017) are described below.

The test system of data set [1] is Human immunodeficiency virus 1. Put plainly: Antiviral activity against HIV1 infected in human P4R5 cells assessed as reduction in viral infection preincubated with cells for 24 hrs followed by viral infection measured after 48 hrs by fluorescence based beta-galactosidase reporter gene based MAGI assay. The format is functional, organism-based.
For data set [2], the target named is Human immunodeficiency virus type 1 integrase (Human immunodeficiency virus 1, UniProt Q7ZJM1). Briefly: Inhibition of HIV1 integrase pre-incubated for 10 mins before DNA substrate addition and measured after 30 mins.
Chain of Human immunodeficiency virus type 1 integrase (Q7ZJM1 whole entry): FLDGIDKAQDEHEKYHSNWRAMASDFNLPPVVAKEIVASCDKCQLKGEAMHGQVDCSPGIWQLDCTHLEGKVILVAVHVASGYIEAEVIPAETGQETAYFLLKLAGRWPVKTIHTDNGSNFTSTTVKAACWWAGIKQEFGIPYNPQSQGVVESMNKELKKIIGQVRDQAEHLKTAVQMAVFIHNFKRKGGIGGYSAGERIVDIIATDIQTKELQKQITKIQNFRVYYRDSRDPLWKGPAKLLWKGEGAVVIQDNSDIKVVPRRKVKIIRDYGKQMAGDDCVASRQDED
Another data set has as its system P4R5. Briefly: Cytotoxicity in human P4R5 cells assessed as reduction in cell viability by MTS assay.
Data set [3] concerns the target Human immunodeficiency virus type 1 reverse transcriptase (Human immunodeficiency virus 1, UniProt Q72547). Put plainly: Inhibition of RNH activity of recombinant HIV1 reverse transcriptase RNase H assessed as reduction in internal cleavage of RNA strand using RNA/DNA duplex substrate HTS-1.
The next data set has as its target Gag-Pol polyprotein (Human immunodeficiency virus type 1 group M subtype B (isolate HXB2)(HIV-1), UniProt P04585). Briefly: Inhibition of polymerase activity of recombinant HIV1 reverse polymerase assessed as reduction in extension of an 18 nucleotide DNA primer using template/primer and dNTPs incubated for 30 mins. The arrangement: species or system Human immunodeficiency virus 1. The gist of the method: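 Recombinant HIV-1 RT (20 nM) was used with 40 nM template/primer (18-nt DNA primer annealed to a 100-nt DNA template) and 10 µM dNTPs in 50 mM Tris pH 7.8, 50 mM NaCl, with 1% DMSO and increasing compound concentrations. Reactions were started with 6 mM MgCl₂, run 30 min at 37 °C, and stopped with 100 mM EDTA. IC50 is reported as mean ± SD of ≥2 independent experiments.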

For the compound `O=c1[nH]c2cc(-c3ccccc3)sc2c(=O)n1O`, the concentration for a half-maximal effect (EC50) in data set [1] came out at 11 µM. Also, the 50% inhibitory concentration (IC50) was 4.5 µM in data set [2], 0.1 µM in data set [3] and above 10 µM on Gag-Pol polyprotein. In addition, the cytotoxic concentration (CC50) in the data set on P4R5 (P4R5) is 28 µM.

Turning to `Cc1csc2[nH]c(=O)n(O)c(=O)c12`, in data set [1], the EC50 is above 20 µM. For the same compound, the IC50 is 12 µM in data set [2], 0.1 µM in data set [3] and above 10 µM at Gag-Pol polyprotein. Moreover, the CC50 with P4R5 (P4R5) came out at 81 µM.

On to `O=c1[nH]c2cc(-c3ccccc3)ccc2c(=O)n1O`, for which, in data set [1], the EC50 stood at 3.8 µM. The concentration for half-maximal inhibition (IC50) in data set [2] is 11 µM; in data set [3], 0.2 µM; on Gag-Pol polyprotein it was above 10 µM. Further, the CC50 in the data set on P4R5 (P4R5) was 6 µM.

Turning to `O=c1[nH]c2sc(-c3ccccc3)cc2c(=O)n1O`, in data set [1], the concentration for a half-maximal effect (EC50) is above 20 µM. Besides, the half-maximal inhibitory concentration (IC50) was 2.2 µM in data set [2], 0.084 µM in data set [3] and above 10 µM at Gag-Pol polyprotein. Further, in the data set with P4R5 (P4R5 cells), the CC50 was above 100 µM.

As for `O=c1[nH]c2cc(-c3ccc(Cl)cc3)sc2c(=O)n1O`, the 50% effective concentration (EC50) in data set [1] is above 20 µM. For the same compound, the 50% inhibitory concentration (IC50) in data set [2] was 23 µM; in data set [3] it was 0.07 µM; at Gag-Pol polyprotein it was above 10 µM. Further, the CC50 in the data set with P4R5 (P4R5 cells) is above 100 µM.

Take `O=c1[nH]c2sc(Cc3ccccc3)cc2c(=O)n1O`: the EC50 in data set [1] was above 20 µM. In addition, the 50% inhibitory concentration (IC50) is 5 µM in data set [2], 0.043 µM in data set [3] and above 10 µM on Gag-Pol polyprotein. Moreover, the CC50 in the data set on P4R5 (P4R5 cells) is above 100 µM.

On to `O=C1Cc2cc(-c3ccccc3)ccc2C(=O)N1O`, for which the EC50 in data set [1] worked out at 16 µM. Further, the IC50 in data set [2] is 2 µM; in data set [3], 1.3 µM; at Gag-Pol polyprotein it was above 10 µM. Also, the cytotoxic concentration (CC50) in the data set with P4R5 (P4R5) came out at 19 µM.

On to `O=c1[nH]c2cc(-c3ccc(Cl)cc3)ccc2c(=O)n1O`, for which the 50% effective concentration (EC50) in data set [1] was 4.5 µM. The CC50 in the data set with P4R5 (P4R5) was found to be 9.9 µM. Also, the IC50 in data set [3] is 0.2 µM; on Gag-Pol polyprotein, above 10 µM.

As to `Cc1c(C(=O)O)sc2[nH]c(=O)n(O)c(=O)c12`, the concentration giving a half-maximal response (EC50) in data set [1] is above 20 µM. Further, the half-maximal inhibitory concentration (IC50) in data set [2] is 7.9 µM; in data set [3], 0.1 µM; on Gag-Pol polyprotein, above 10 µM. In the data set on P4R5 (P4R5 cells), the CC50 was above 100 µM.

Turning to `O=c1[nH]c2sccc2c(=O)n1O`, in data set [1], the EC50 stood at 18 µM. Also, the IC50 in data set [2] is 35 µM; in data set [3], 0.2 µM; on Gag-Pol polyprotein it was above 10 µM. Also, the cytotoxic concentration (CC50) in the data set with P4R5 (P4R5) was found to be 54 µM.

Turning to `O=c1[nH]c2c(c(=O)n1O)CN(Cc1ccccc1)CC2`, the IC50 is above 100 µM in data set [2] and above 10 µM at Gag-Pol polyprotein.

With `O=c1[nH]c2scc(-c3ccc(Cl)cc3)c2c(=O)n1O`, in data set [1], the concentration giving a half-maximal response (EC50) worked out at 7.4 µM. The IC50 in data set [2] is 2.1 µM; in data set [3], 0.04 µM; at Gag-Pol polyprotein it was above 10 µM. Further, in the data set with P4R5 (P4R5 cells), the CC50 is above 100 µM.

In the case of `O=c1[nH]c2cc(-c3ccc(F)cc3)sc2c(=O)n1O`, in data set [1], the EC50 is above 20 µM. The half-inhibitory concentration (IC50) in data set [2] is 17 µM; in data set [3] it was 0.2 µM; at Gag-Pol polyprotein, above 10 µM. Besides, in the data set with P4R5 (P4R5 cells), the cytotoxic concentration (CC50) is above 100 µM.

`O=c1[nH]c2scc(-c3ccccc3)c2c(=O)n1O`: the EC50 in data set [1] was 14 µM. The half-maximal inhibitory concentration (IC50) in data set [2] is 1.3 µM; in data set [3] it was 0.1 µM; on Gag-Pol polyprotein, above 10 µM. The CC50 with P4R5 (P4R5 cells) is above 100 µM.

For `Cc1sc2[nH]c(=O)n(O)c(=O)c2c1C`, the EC50 in data set [1] stood at 8.9 µM. The figures for the IC50 (in data set [2]; in data set [3]; on Gag-Pol polyprotein) were 8.4 µM, 0.1 µM and above 10 µM, respectively. Further, the CC50 with P4R5 (P4R5) worked out at 62 µM.
